From publication PMC5788414 (Journal of Medicinal Chemistry, 2017)
Several values for one entry are separate records, joined by “and”; a condition that tells them apart may be missing. Equal entries are not always repeated. Entries after “also recorded” stand apart in the source; their conditions may differ. Each block holds one molecule with its values, some of them ahead of it.

Columns and labels:
BRD3 = BRD3 (Homo sapiens, UniProt Q15059); test: Western blotting of BRD3 protein level in RS4; assay type: cell-based; settings: RS4;11 cells, Western blot; for Lowest concentration effective in decreasing the level of BRD3 protein: 3 h treatment
BRD3, sequence (Q15059 whole entry): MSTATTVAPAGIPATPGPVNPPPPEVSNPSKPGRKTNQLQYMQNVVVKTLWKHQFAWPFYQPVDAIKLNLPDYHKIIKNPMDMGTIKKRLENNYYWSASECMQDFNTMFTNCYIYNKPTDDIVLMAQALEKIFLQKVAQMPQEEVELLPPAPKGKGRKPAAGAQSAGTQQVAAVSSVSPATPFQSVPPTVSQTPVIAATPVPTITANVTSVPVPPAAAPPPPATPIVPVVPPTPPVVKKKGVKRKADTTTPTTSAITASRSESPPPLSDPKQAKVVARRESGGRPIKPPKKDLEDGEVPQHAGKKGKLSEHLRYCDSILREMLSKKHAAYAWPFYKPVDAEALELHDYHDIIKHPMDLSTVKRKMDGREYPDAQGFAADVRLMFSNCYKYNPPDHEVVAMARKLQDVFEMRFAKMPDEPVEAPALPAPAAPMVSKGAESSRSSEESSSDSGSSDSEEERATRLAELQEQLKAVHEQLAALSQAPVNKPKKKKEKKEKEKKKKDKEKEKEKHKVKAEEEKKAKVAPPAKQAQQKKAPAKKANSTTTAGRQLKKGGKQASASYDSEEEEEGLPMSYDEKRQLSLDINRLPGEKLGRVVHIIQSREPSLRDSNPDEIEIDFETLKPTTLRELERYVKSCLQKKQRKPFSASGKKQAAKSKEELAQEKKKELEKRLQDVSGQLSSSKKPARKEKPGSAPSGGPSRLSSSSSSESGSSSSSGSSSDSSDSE
In short: (§1)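 RS4;11 cells (2 × 10⁶/well) were treated with the test compound at the indicated concentrations for 3 h or 24 h. Cells were lysed in RIPA buffer with protease inhibitors. Lysate (20 μg per lane) was separated by SDS–PAGE, blotted onto PVDF, and probed with BRD2, BRD3 and BRD4 antibodies, with GAPDH as the loading control.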

[1] = system: RS4;11 acute leukemia cell line; test: Cell growth inhibition; assay type: cell-based, human; settings: comparator 23
BRD2 = BRD2 (Homo sapiens, UniProt P25440); test: Western blotting of BRD2 protein level in RS4; assay type: cell-based; settings: RS4;11 cells, Western blot; for Lowest concentration effective in decreasing the level of BRD2 protein: 3 h treatment
BRD2, sequence (P25440 whole entry): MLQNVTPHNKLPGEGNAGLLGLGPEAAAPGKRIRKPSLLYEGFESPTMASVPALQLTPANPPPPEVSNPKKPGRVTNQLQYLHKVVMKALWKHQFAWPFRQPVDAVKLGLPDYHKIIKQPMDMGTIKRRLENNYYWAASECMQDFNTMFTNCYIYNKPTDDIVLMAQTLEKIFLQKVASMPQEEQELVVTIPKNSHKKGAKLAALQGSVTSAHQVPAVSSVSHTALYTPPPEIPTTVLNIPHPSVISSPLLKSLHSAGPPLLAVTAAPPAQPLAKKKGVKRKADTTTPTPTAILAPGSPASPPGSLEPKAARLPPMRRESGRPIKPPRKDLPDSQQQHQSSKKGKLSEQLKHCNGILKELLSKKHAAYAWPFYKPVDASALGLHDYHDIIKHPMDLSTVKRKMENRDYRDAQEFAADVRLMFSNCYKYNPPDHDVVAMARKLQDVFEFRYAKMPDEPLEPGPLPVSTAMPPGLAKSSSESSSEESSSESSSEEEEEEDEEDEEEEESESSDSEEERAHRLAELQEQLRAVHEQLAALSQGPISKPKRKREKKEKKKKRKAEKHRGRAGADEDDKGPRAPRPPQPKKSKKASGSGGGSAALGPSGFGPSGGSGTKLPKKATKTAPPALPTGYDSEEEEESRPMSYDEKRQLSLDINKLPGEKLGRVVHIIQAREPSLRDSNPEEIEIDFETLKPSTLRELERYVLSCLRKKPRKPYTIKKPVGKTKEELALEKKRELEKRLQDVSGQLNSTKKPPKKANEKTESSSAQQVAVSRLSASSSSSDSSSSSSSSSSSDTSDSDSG
In short: as §1

BRD4 = BRD4 (Homo sapiens, UniProt O60885); test: Western blotting of BRD4 protein level in RS4; assay type: cell-based; settings: RS4;11 cells; for Lowest concentration effective in decreasing the level of BRD4 protein: 3 h treatment
In short: as §1

BRD2, BRD3, and BRD4 = test: FP-based competitive binding assays, BET proteins overall; settings: binding to BRD2, BRD3, BRD4
MOLM-13 cell line [2] = test: Cell cycle arrest by flow cytometry; assay type: cell-based, human; settings: MOLM-13, 24 h
In short: (§2)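 Cell cycle was read by propidium iodide staining and flow cytometry after 24 h exposure to the test compound at the indicated concentrations. RS4;11 or MOLM-13 cells were cultured in RPMI 1640 with 10% FBS and 1% penicillin–streptomycin at 37 °C, 5% CO₂, and used within three months of thawing.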

RS4;11 cell line [3] = test: Apoptosis induction by flow cytometry; assay type: cell-based, human; settings: RS4;11, 24 h treatment
In short: (§3)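 RS4;11 or MOLM-13 cells were grown in RPMI 1640 with 10% FBS and 1% penicillin–streptomycin at 37 °C, 5% CO₂, and used within three months of thawing. Cells were treated with the test compound at the indicated concentrations for 24 h. They were then stained with annexin V and propidium iodide and analysed by flow cytometry.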

[4] = Animal weight and signs of toxicity in RS4; assay type: in vivo; settings: mice bearing RS4;11 xenografts, 5 mg/kg intravenously, three times a week for 3 weeks
In short: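 Subcutaneous dorsal xenografts in SCID mice: 5 × 10⁶ RS4;11 cells in 50% Matrigel, one tumor per mouse. Mice randomised to treatment or vehicle groups at ~100 mm³. Dosing was intravenous every other day. Toxicity signs checked daily. Body weight recorded 2–3 times per week during treatment and at least weekly afterwards.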

[5] = system: triple-negative human breast cancer; settings: in vitro and in vivo ref 32; cited from earlier work
c-Myc [6] = test: Pharmacodynamic Western blotting of c-Myc in RS4; assay type: in vivo, SCID mice; settings: single intravenous dose, 5 mg/kg
In short: (§4)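 SCID mice bearing RS4;11 xenografts were given one 5 mg/kg IV dose of the test compound and killed at 1, 3, 6 or 24 h; vehicle-treated mice were killed at 6 h. Two mice were used per time point, with one or two tumours each. Lysates were run on 4–20% gels and immunoblotted on PVDF for BRD2–4, c-Myc, PARP and caspase-3. Actin was the loading control, with ECL detection.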

RS4;11 xenograft tumors = test: Antitumor efficacy in RS4; assay type: in vivo; settings: mice, 5 mg/kg intravenously
In short: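 Human RS4;11 leukaemia cells (5 × 10⁶, in 50% Matrigel) were injected subcutaneously on the dorsal side of SCID mice, one tumour per mouse. At ∼100 mm³, mice were randomised to treatment or vehicle groups. The test compound was given at 5 mg/kg IV every other day, three times a week, for 3 weeks. Tumours were measured by calipers 2–3 times weekly (V = LW²/2). Body weight and toxicity signs were monitored.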

c-Myc [7] = test: Western blotting of c-Myc level in RS4; assay type: cell-based, human; settings: for Concentration effectively down-regulating the level of c-Myc: RS4;11 cells, 24 h treatment, Western blot
In short: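 RS4;11 cells (2 × 10⁶/well) were exposed for 24 h to the test compound at the indicated concentrations. Cells were lysed in RIPA buffer with protease inhibitors. Lysate (20 μg per lane) was separated by SDS–PAGE, transferred to PVDF, and immunoblotted for c-Myc, with GAPDH as the loading control.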

[8] = system: BRD2, BRD3, and BRD4 proteins; test: Western blotting of BET protein levels in RS4; assay type: cell-based, human
[9] = Drug concentration in RS4; assay type: in vivo, SCID mice
In short: (§5)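 Female SCID C.B-17 mice bearing RS4;11 tumours received a single 5 mg/kg IV dose in 20% PEG 400, 6% Cremophor EL and 74% PBS. Mice were killed at 1, 3, 6 and 24 h (two mice per time point, three tumours per time point). Plasma came from blood spun at 15 000 rpm for 10 min; tumours were frozen and ground in liquid nitrogen. Samples were kept at −80 °C and assayed by LC–MS/MS on a C18 column.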

PARP and caspase-3 = test: Pharmacodynamic Western blotting of PARP and caspase-3 cleavage in RS4; assay type: in vivo, SCID mice; settings: single intravenous dose, 5 mg/kg
In short: as §4

[10] = In vitro metabolite identification in mouse liver microsomes; assay type: in vitro ADME; settings: 10 μM, MLM with β-NADPH, 37 °C, 20 and 40 min
In short: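 Incubation was quenched with a 3-fold volume of ice-cold acetonitrile, then centrifuged at 15 000 rpm for 10 min; supernatant stored at −80 °C. Negative controls omitted NADPH or used boiled microsomes. Metabolites were identified by tandem mass spectrometry, starting from the parent's product ion spectrum to establish fragmentation.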

[11] = system: BRD2, BRD3, and BRD4 proteins; test: Pharmacodynamic Western blotting of BET proteins in RS4; assay type: in vivo, SCID mice; settings: single intravenous dose, 5 mg/kg
In short: as §4

MOLM-13 cell line [12] = test: Apoptosis induction by flow cytometry; assay type: cell-based, human; settings: MOLM-13, 24 h treatment
In short: as §3

RS4;11 cell line [13] = test: Cell cycle arrest by flow cytometry; assay type: cell-based, human; settings: RS4;11, 24 h
In short: as §2

[14] = Drug concentration in plasma; assay type: in vivo, SCID mice
In short: as §5

[15] = system: MOLM-13 acute leukemia cell line; test: Cell growth inhibition; assay type: cell-based, human; settings: MOLM13; comparator 23
[16] = 1 h after single 5 mg/kg intravenous dose
[17] = 3 h after single 5 mg/kg intravenous dose
[18] = 6 h after single 5 mg/kg intravenous dose

Compound: CNC(=O)c1ncc2c(n1)[nH]c1cc(-c3c(C)noc3C)c(OC)cc12 [Compound 28, 7-(3,5-Dimethylisoxazol-4-yl)-6-methoxy-N-methyl-9H-pyrimido[4,5-b]indole-2-carboxamide]
times less potent than 8 in binding affinity (BRD2, BRD3, and BRD4; comparator 8): > 100 times

Compound: CCn1nc(C2CC2)cc1Nc1nc(C(=O)NCCCCCc2cccc3c2CN(C2CCC(=O)NC2=O)C3=O)nc2[nH]c3cc(-c4c(C)noc4C)c(OC)cc3c12 (centres unmarked) [Compound 23, 4-((3-Cyclopropyl-1-ethyl-1H-pyrazol-5-yl)amino)-7-(3,5-dimethylisoxazol-4-yl)-N-(5-(2-(2,6-dioxopiperidin-3-yl)-1-oxoisoindolin-4-yl)pentyl)-6-methoxy-9H-pyrimido[4,5-b]indole-2-carboxamide]
Concentration effective in inducing cell cycle arrest (MOLM-13 cell line [2]): 1 to 3 nM
Lowest concentration effective in decreasing the level of BRD3 protein (BRD3): 0.1 nM
Lowest concentration effectively reducing the level of BRD3 protein (BRD3; 24 h treatment): 0.1 nM
Concentration inducing robust apoptosis (RS4;11 cell line [3]): 3 to 10 nM
Animal weight loss or signs of toxicity [4]: no animal weight loss or other signs of toxicity; also recorded: minimal body weight change; also recorded: no signs of toxicity
Activity against triple-negative human breast cancer [5]: very potent and efficacious
Duration of c-Myc down-regulation in tumor tissue (c-Myc [6]): at least 6 h
Antitumor activity against RS4;11 xenograft tumors (RS4;11 xenograft tumors): rapid tumor regression
times more potent than 8 in down-regulation of c-Myc protein (c-Myc [7]; RS4;11 cell line, comparator 8): > 1000 times
Concentration effectively down-regulating the level of c-Myc (c-Myc [7]): 0.1 nM
Lowest concentrations effective in decreasing the level of BRD2, BRD3, and BRD4 proteins ([8]; RS4;11 cells, 3 h treatment, Western blot): 0.1 to 0.3 nM
Concentrations inducing degradation of BRD2, BRD3, and BRD4 proteins ([8]; RS4;11 leukemia cells): 30 to 100 pM
concn in tumor, individual tumor [9, 16]: 123 ng/g and 240.5 ng/g
concn in tumor, individual tumor [9, 17]: 89 ng/g and 120.5 ng/g
concn in tumor, individual tumor [9, 18]: 31.9 ng/g
Onset of cleavage of PARP and caspase-3 in tumor tissue (PARP and caspase-3): 3 h
Time of peak cleavage of PARP and caspase-3 in tumor tissue (PARP and caspase-3): 6 h
Major metabolite in mouse liver microsomes [10]: mono- or dihydroxylated product occurring in the alkyl chain in the linker
Duration of reduction of BRD2, BRD3, and BRD4 proteins in tumor tissue [11]: > 24 h
Onset of reduction of BRD2, BRD3, and BRD4 proteins in tumor tissue [11]: 1 h
Concentration inducing robust apoptosis (MOLM-13 cell line [12]): 3 to 10 nM
Lowest concentration effective in decreasing the level of BRD2 protein (BRD2): 0.3 nM
Lowest concentration effectively reducing the level of BRD2 protein (BRD2; 24 h treatment): 0.1 nM
Concentration effective in inducing cell cycle arrest (RS4;11 cell line [13]): 0.3 nM
Lowest concentration effective in decreasing the level of BRD4 protein (BRD4; Western blot): 0.3 nM
Lowest concentration degrading BRD4 protein (BRD4; 24 h treatment): 30 pM
Lowest concentration effectively reducing the level of BRD4 protein (BRD4; 24 h treatment, Western blot): 0.03 nM
concn in plasma, individual mice [14, 16]: 362 ng/mL
concn in plasma, individual mice [14, 17]: 76.1 ng/mL
concn in plasma, individual mice [14, 18]: 7.4 ng/mL

Compound: COc1cc2c(cc1-c1c(C)noc1C)[nH]c1nc(C(=O)NCCCCCc3cccc4c3CN(C3CCC(=O)NC3=O)C4=O)ncc12 (centres unmarked) [Compound 27, 7-(3,5-Dimethylisoxazol-4-yl)-N-(5-(2-(2,6-dioxopiperidin-3-yl)-1-oxoisoindolin-4-yl)pentyl)-6-methoxy-9H-pyrimido[4,5-b]indole-2-carboxamide]
times less potent than 23 in cell growth inhibition [15]: > 400 times
times less potent than 23 in cell growth inhibition [1]: > 10 000 times

Compound: CCn1nc(C2CC2)cc1Nc1nc(C(=O)NC)nc2[nH]c3cc(-c4c(C)noc4C)c(OC)cc3c12 [Compound 8, 4-((3-Cyclopropyl-1-ethyl-1H-pyrazol-5-yl)amino)-7-(3,5-dimethylisoxazol-4-yl)-6-methoxy-N-methyl-9H-pyrimido[4,5-b]indole-2-carboxamide]
Concentration effective in inducing cell cycle arrest (MOLM-13 cell line [2]): 30 to 100 nM
times more potent than 1 or 2 in binding (BRD2, BRD3, and BRD4; comparator 1 or 2): > 10 times
Concentration inducing robust apoptosis (RS4;11 cell line [3]): > 300 nM
Concentration effectively down-regulating the level of c-Myc (c-Myc [7]): 300 to 1000 nM
Effect of pretreatment on degradation of BRD2, BRD3, and BRD4 induced by 23 ([8]; RS4;11 cells, 2 h pretreatment, then 3 h treatment with 23 at 1 nM): effectively blocks
Effect on the level of BRD2–4 proteins ([8]; RS4;11 cells, 3 h, at both 100 and 300 nM): fails to decrease
Effect on the level of BRD2–4 proteins ([8]; RS4;11 cells, 24 h, all concentrations tested (30–1000 nM)): no effect
Concentration inducing robust apoptosis (MOLM-13 cell line [12]): > 300 nM
Concentration effective in inducing cell cycle arrest (RS4;11 cell line [13]): 30 nM

Continued, in another order:

Lowest concentration effective in decreasing the level of BRD3 protein (BRD3): 1 nM
Lowest concentration effective in decreasing the level of BRD2 protein (BRD2): 3 nM
Lowest concentration effective in decreasing the level of BRD4 protein (BRD4; Western blot): 3 nM
Compound: CCn1nc(C2CC2)cc1Nc1nc(C(=O)NCCCCc2cccc3c2CN(C2CCC(=O)NC2=O)C3=O)nc2[nH]c3cc(-c4c(C)noc4C)c(OC)cc3c12 (centres unmarked) [Compound 24, 4-((3-Cyclopropyl-1-ethyl-1H-pyrazol-5-yl)amino)-7-(3,5-dimethylisoxazol-4-yl)-N-(4-(2-(2,6-dioxopiperidin-3-yl)-1-oxoisoindolin-4-yl)butyl)-6-methoxy-9H-pyrimido[4,5-b]indole-2-carboxamide]
times less potent than 23 in cell growth inhibition [1]: 19 times

Lowest concentration effective in decreasing the level of BRD3 protein (BRD3): 10 nM
Lowest concentration effective in decreasing the level of BRD2 protein (BRD2): less potent and effective
Lowest concentration effective in decreasing the level of BRD4 protein (BRD4; Western blot): 10 nM
Compound: CCn1nc(C2CC2)cc1Nc1nc(C(=O)NCCCc2cccc3c2CN(C2CCC(=O)NC2=O)C3=O)nc2[nH]c3cc(-c4c(C)noc4C)c(OC)cc3c12 (centres unmarked) [Compound 25, 4-((3-Cyclopropyl-1-ethyl-1H-pyrazol-5-yl)amino)-7-(3,5-dimethylisoxazol-4-yl)-N-(3-(2-(2,6-dioxopiperidin-3-yl)-1-oxoisoindolin-4-yl)propyl)-6-methoxy-9H-pyrimido[4,5-b]indole-2-carboxamide]
times less potent than 23 in cell growth inhibition [1]: 188 times

Lowest concentration effective in decreasing the level of BRD3 protein (BRD3): 0.1 nM
Lowest concentration effective in decreasing the level of BRD2 protein (BRD2): 0.3 nM
Lowest concentration effective in decreasing the level of BRD4 protein (BRD4; Western blot): 0.3 nM
Compound: CCn1nc(C2CC2)cc1Nc1nc(C(=O)NCCCCCCc2cccc3c2CN(C2CCC(=O)NC2=O)C3=O)nc2[nH]c3cc(-c4c(C)noc4C)c(OC)cc3c12 (centres unmarked) [Compound 21, 4-((3-Cyclopropyl-1-ethyl-1H-pyrazol-5-yl)amino)-7-(3,5-dimethylisoxazol-4-yl)-N-(6-(2-(2,6-dioxopiperidin-3-yl)-1-oxoisoindolin-4-yl)hexyl)-6-methoxy-9H-pyrimido[4,5-b]indole-2-carboxamide]
